Laboratory results: ChEMBL document CHEMBL1764953, “Discovery of orally active carboxylic acid derivatives of 2-phenyl-5-trifluoromethyloxazole-4-carboxamide as potent diacylglycerol acyltransferase-1 inhibitors for the potential treatment of obesity and diabetes” (J Med Chem, 2011)
Calls of active or inactive are those of the source. The calls are words filed in the database; no cut-off is given here.

How the values were obtained:
Rattus norvegicus [1] = experiment: Antidiabetic activity in diet-induced obese Sprague-Dawley rat assessed as decrease in glucose excursion at 0.3 mg/kg, po administered once daily for 3 weeks by OGTT; assay type: functional, organism-based; parameters: dose 0.3 mg/kg
Procedure, shortened: (§1)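 Male Sprague-Dawley DIO rats (n = 10/group), 550–650 g, reverse light/dark cycle, high fat diet from 7 weeks of age; dosed po once daily in Klucel suspension.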

Rattus norvegicus [2] = experiment: Antidiabetic activity in diet-induced obese Sprague-Dawley rat assessed as decrease in glucose excursion at 1 mg/kg, po administered once daily for 3 weeks by OGTT; assay type: functional, organism-based; parameters: dose 1 mg/kg; procedure, shortened: as §1
Rattus norvegicus [3] = experiment: Antiobesity activity in diet-induced obese rat assessed as decrease in food intake at 3 mg/kg, po administered once daily for 3 weeks; assay type: functional; parameters: scale not given: the % may be the effect or the level left
Procedure, shortened: (§2)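 Male DIO rats, 19 weeks old, on high fat diet for 12 weeks, dosed po once daily with Klucel (hydroxypropyl cellulose) suspension for 22 days; 10 rats per group. Body weight followed throughout; daily food intake recorded on days 1–3, 8, 9, 15 and 16, values averaged per group.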

[4] = Cmax in diet-induced obese rat at 3 mg/kg, po administered once daily for 3 weeks; assay type: ADME, organism-based; parameters: dose 3 mg/kg, route oral; conditions: in vivo
[5] = Cmax in diet-induced obese rat at 1 mg/kg, po administered once daily for 3 weeks; assay type: ADME, organism-based; parameters: dose 1 mg/kg, route oral; conditions: in vivo
[6] = Cmax in diet-induced obese rat at 0.3 mg/kg, po administered once daily for 3 weeks; assay type: ADME, organism-based; parameters: dose 0.3 mg/kg, route oral; conditions: in vivo
Rattus norvegicus [7] = experiment: Antiobesity activity in diet-induced obese rat assessed as reduction in body weight gain at 3 mg/kg, po administered once daily for 3 weeks; assay type: functional; parameters: scale not given: the % may be the effect or the level left; procedure, shortened: as §2
Rattus norvegicus [8] = experiment: Antiobesity activity in diet-induced obese rat assessed as reduction in plasma triglyceride levels at 3 mg/kg, po qd after 4 hrs challenged with corn oil relative to vehicle treated control; assay type: functional; parameters: scale not given: the % may be the effect or the level left
Procedure, shortened: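 Male DIO rats given 3 mg/kg po once daily for 1 week, with body weight gain followed. At study end, rats were fasted 4 h and challenged with corn oil 5 mL/kg; plasma triglycerides were measured 4 h later and compared with the vehicle group.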

[9] = Oral bioavailability in Beagle dog at 10 mg/kg; assay type: ADME, organism-based, Canis lupus familiaris; conditions: in vivo
Procedure, shortened: (§3)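 Plasma extracted by acetonitrile precipitation and quantified by LC-MS/MS (5.0–5000 ng/mL); noncompartmental PK; bioavailability relative to 5 mg/kg iv; mean of n = 3.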

[10] = Oral bioavailability in Hanover Wistar rat at 10 mg/kg; assay type: ADME, organism-based; conditions: in vivo
Procedure, shortened: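 Hanover Wistar rats (n = 3) with jugular/femoral cannulae, oral gavage of a 2 mg/mL suspension in 2% Klucel LF with 0.1% Tween 80; femoral-vein sampling, EDTA plasma, acetonitrile precipitation, LC-MS/MS (5.0–5000 ng/mL), noncompartmental analysis; F relative to 5 mg/kg iv; mean of n = 3.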

[11] = Tmax in Beagle dog at 10 mg/kg, po; assay type: ADME, organism-based, Canis lupus familiaris; parameters: dose 10 mg/kg, route oral; conditions: in vivo
Procedure, shortened: (§4)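 Oral gavage to rats (jugular/femoral vein-cannulated, femoral vein blood sampling) or beagle dogs, n = 3, as a 2 mg/mL suspension in 2% Klucel LF with 0.1% Tween 80 in water. Plasma extracted by acetonitrile protein precipitation and quantified by LC-MS/MS (linear 5.0–5000 ng/mL). Noncompartmental analysis; mean of 3.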

[12] = Tmax in Hanover Wistar rat at 10 mg/kg, po; assay type: ADME, organism-based; parameters: dose 10 mg/kg, route oral; conditions: in vivo; procedure, shortened: as §4
[13] = Cmax in Beagle dog at 10 mg/kg, po by LC-MS/MS; assay type: ADME, organism-based, Canis lupus familiaris; parameters: dose 10 mg/kg, route oral; conditions: in vivo; procedure, shortened: as §3
[14] = Half life in Beagle dog at 5 mg/kg, iv; assay type: ADME, organism-based, Canis lupus familiaris; parameters: dose 5 mg/kg, route intravenous; conditions: in vivo
Procedure, shortened: (§5)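 Plasma levels by protein precipitation with acetonitrile and LC-MS/MS (linear range 5.0–5000 ng/mL); noncompartmental analysis; mean of n = 3.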

[15] = Half life in Hanover Wistar rat at 5 mg/kg, iv; assay type: ADME, organism-based; parameters: dose 5 mg/kg, route intravenous; conditions: in vivo
Procedure, shortened: (§6)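 Hanover Wistar rats (n = 3) cannulated in jugular and femoral veins, dosed iv 5 mg/kg via jugular vein as a solution in 2% DMA, 15% PEG400, 77% of 28% HPβCD in pH 7 PBS. Femoral-vein blood, EDTA plasma, acetonitrile precipitation, LC-MS/MS, noncompartmental analysis; mean of n = 3.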

[16] = Clearance in Beagle dog at 5 mg/kg, iv; assay type: ADME, organism-based, Canis lupus familiaris; parameters: dose 5 mg/kg, route intravenous; conditions: in vivo; procedure, shortened: as §5
[17] = Clearance in Hanover Wistar rat at 5 mg/kg, iv; assay type: ADME, organism-based; parameters: dose 5 mg/kg, route intravenous; conditions: in vivo; procedure, shortened: as §6
[18] = Inhibition of P-glycoprotein
[19] = Lipophilicity, log D of the compound; assay type: physicochemical; conditions: octanol/water
[20] = Association constant pKa of the compound; assay type: physicochemical
[21] = biological target: T1, Diacylglycerol O-acyltransferase 2 (Homo sapiens, UniProt Q96PD7); experiment: Inhibition of human DGAT2 expressed in baculovirus infected Sf9 cells using palmitoyl-1-14C-coenzyme A by TLC assay
T1 sequence (Q96PD7 whole entry): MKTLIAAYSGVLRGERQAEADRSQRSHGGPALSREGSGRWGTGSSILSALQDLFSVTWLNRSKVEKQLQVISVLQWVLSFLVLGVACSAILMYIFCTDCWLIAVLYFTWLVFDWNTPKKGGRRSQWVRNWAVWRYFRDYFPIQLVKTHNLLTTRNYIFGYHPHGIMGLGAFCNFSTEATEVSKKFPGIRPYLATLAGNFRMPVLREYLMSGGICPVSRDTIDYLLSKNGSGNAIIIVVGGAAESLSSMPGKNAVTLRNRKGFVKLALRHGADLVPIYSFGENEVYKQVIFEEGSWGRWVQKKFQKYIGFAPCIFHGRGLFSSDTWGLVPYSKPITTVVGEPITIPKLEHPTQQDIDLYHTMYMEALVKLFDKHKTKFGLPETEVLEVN
Procedure, shortened: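 DGAT-2 membranes from baculovirus-infected Sf9 cells, diluted to 0.313 mg/mL in 50 mM Tris pH 7.5, 20 mM MgCl2, 0.25 M sucrose. Preincubated 15 min on ice with compound (0–600 μM solutions in 20% DMSO), then DAG and 8.3 μM [14C]palmitoyl-CoA solutions added; 5 min at 37 °C. Lipids extracted with chloroform/methanol, resolved by TLC, phosphoimager read-out.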

Rattus norvegicus [22] = experiment: Antidiabetic activity in diet-induced obese Sprague-Dawley rat assessed as insulin-mediated decrease in glucose level at 3 mg/kg, po administered once daily for 3 weeks OGTT; assay type: functional, organism-based; parameters: dose 3 mg/kg; procedure, shortened: as §1
[23] = biological target: T2, Diacylglycerol O-acyltransferase 1 (Homo sapiens, UniProt O75907); experiment: Inhibition of human DGAT1 expressed in CHO-K1 cells after 1 hr using 14C palmitic acid
T2 sequence (O75907 whole entry): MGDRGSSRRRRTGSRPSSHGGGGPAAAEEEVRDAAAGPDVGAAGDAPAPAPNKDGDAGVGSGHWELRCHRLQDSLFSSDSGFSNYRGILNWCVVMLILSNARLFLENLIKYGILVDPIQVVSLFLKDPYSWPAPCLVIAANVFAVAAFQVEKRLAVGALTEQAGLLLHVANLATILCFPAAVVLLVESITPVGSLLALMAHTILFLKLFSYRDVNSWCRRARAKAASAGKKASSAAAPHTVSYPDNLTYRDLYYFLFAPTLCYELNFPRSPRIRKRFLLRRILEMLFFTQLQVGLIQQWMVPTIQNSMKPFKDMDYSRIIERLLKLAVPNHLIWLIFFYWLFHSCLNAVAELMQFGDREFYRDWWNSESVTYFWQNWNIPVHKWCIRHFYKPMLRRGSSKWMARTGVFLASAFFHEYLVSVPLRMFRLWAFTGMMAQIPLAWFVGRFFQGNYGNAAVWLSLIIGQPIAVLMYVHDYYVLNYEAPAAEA

Cmax [4]: 15.1 µM
Cmax [5]: 4.8 µM
Cmax [6]: 2 µM
bioavailability [9]: 33%
bioavailability [10]: 73%
Tmax [11]: 2 h
Tmax [12]: 12 h
Cmax [13]: 4.7 µM
half-life [14]: 5.3 h
half-life [15]: 8.6 h
clearance [16]: 1.3 mL/min/kg
clearance [17]: 0.38 mL/min/kg
inhibition [18]: inactive
logD [19]: 2.34
pKa [20]: 5.78
IC50 [21]: > 100000 nM
EC50 [23]: 493 nM
Compound: O=C(Nc1ccc(C2CCN(C(=O)[C@H]3CC[C@H](C(=O)O)CC3)CC2)cc1)c1nc(-c2ccccc2)oc1C(F)(F)F
Activity (Rattus norvegicus [1]): Active
Activity (Rattus norvegicus [2]): Active
Activity (Rattus norvegicus [3]): 27%
Activity (Rattus norvegicus [7]): 8%
Activity (Rattus norvegicus [8]): 85%
Activity (Rattus norvegicus [22]): Active
